# APP 5'UTR act = activates APP 5'UTR luciferase reporter; SH-SY5Y APP 5'UTR luciferase reporter, luminescence; zero percent = DMSO vehicle wells; actives 1% (n = 190,000); activation, % at 2 µM; AID 1276;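 active = activation above a set limit, based on mean plus 3 SD of controls, cut at about 140% in these data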
# NF-kB expr up = NF-kB expression increase, human neuronal cells; NF-kB reporter expression; hits give high values; fold change at 12.5 µM; actives 1.6% (n = 190,000); in the data active = fold change above about 3.3
# STAT1 activator = activators of IFN-gamma induced STAT1 signaling; NIH 3T3 STAT1-luciferase reporter, luminescence; 100% = IFN-gamma alone, no compound; activation (% of control), % at 5.5 µM; actives 2.6% (n = 200,000);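 active = activation above the screen-wide mean activation plus 3 SD, cut at about 130% in these data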;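 note: raw ratio to IFN-gamma control signal so 100% means no change and 0% no light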
# Pf gametocyte = kills late stage P. falciparum gametocytes; actives 0.065% (n = 150,000); inhibition, % at 10.9 µM; P. falciparum stage V gametocytes, ATP luminescence, 24 h;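 active = inhibition above the mean plus 3 SD of compounds within the control limits, set per campaign, cut at about 38% in these data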;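 note: 0% = DMSO wells and 100% = medium only without gametocytes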
# FLuc inhib CS = counter-screen for luciferase assay inhibitors: firefly luciferase inhibition; P08659; ATPLite firefly luciferase biochemical luminescence, 10 min; inhibition, % at 10 µM; actives 1.5% (n = 200,000); AID 1006;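 active = inhibition above about 50% when tested at 10 µM, limit read from the data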
# Target sequence (P08659 whole entry, looked up): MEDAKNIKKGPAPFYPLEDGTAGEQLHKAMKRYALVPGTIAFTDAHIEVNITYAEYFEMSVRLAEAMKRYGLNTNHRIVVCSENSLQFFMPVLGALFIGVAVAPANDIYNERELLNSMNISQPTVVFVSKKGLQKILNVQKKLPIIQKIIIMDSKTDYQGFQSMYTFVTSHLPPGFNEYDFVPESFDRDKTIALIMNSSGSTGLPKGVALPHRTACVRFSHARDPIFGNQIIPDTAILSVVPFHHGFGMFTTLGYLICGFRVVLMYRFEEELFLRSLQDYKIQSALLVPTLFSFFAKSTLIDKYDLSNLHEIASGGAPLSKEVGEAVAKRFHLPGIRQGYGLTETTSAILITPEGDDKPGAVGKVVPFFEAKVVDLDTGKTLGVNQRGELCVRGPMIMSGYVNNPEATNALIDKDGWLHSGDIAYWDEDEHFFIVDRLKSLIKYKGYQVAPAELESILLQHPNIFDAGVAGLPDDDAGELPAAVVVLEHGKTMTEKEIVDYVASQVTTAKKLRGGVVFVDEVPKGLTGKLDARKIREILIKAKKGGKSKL
# FLuc stim CS = affects firefly luciferase, flagging false hits in luciferase stimulation screens | P08659 | ATPlite luciferase biochemical, luminescence, 10 min; 0 = ATP-free wells, 1 = DMSO control | activation factor at 10 µM | 200,000 tested, under 10 active | AID 1027;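 active = luciferase activation factor, scaled between plate controls, of at least 2 with compound at 10 µM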
#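 Material: Luciferase/luciferin reagent mix | Doses: Test compounds dosed from 2 mM stocks in 100% DMSO | Timing: 10 min incubation after luciferase reagent addition, room temperature | Measured by: Luminescence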
# * = called active by the depositor; x = not tested or not shown. A selection: hits, their analogues and other compounds. The true share with any hit is near 3.5%.
SMILES,APP 5'UTR act,NF-kB expr up,STAT1 activator,Pf gametocyte,FLuc inhib CS,FLuc stim CS
O=C(/C=C/c1c(F)cccc1Cl)Nc1cccnc1,x,x,x,16,x,x
O=C(/C=C/c1cccs1)Nc1scc(-c2ccccc2)c1C(=O)O,120,2.3,99,1,81*,0.2
O=C(COc1cccc2cccnc12)N/N=C/c1ccccc1O,x,x,x,-8,x,x
CSc1ccc(/C=N/NC(=O)c2ccccc2Cl)cc1,10,x,133*,3,9,0.9
O=C(NCCOc1ccccc1Cl)c1ncn[nH]1,-5,0.91,94,-26,-2,1
CCOC(=O)CC1CCCCN1Cc1cn(C)nc1-c1ccc2c(c1)OCCO2 (centres undefined),27,1.2,106,42*,-5,1.1
Cc1nc2nc(-c3ccc(Cl)cc3)cn2nc1C,85,3.3*,94,-1,41,0.6
O=C(N/N=C/C=C\c1ccccc1[N+](=O)[O-])c1cccs1,1,5.2*,101,24,8,0.9
CN(Cc1ccsc1)C(=O)CCc1nnc(CCCc2ccccc2)o1,44,2.7,133*,6,-3,1
Cc1ccc(C(=O)Nc2nc(C)c(C)s2)o1,132,4*,132*,-26,40,0.6
Cn1c(=O)c(/C=C/c2ccccc2)nc2ccccc21,138*,4.2*,134*,x,37,0.6
Cc1nc(N)nc(COc2ccccc2)n1,x,x,x,11,x,x
c1ccc(-c2csc(Nc3cccnc3)n2)cc1,53,1.1,136*,-13,8,0.9
Cc1nc2ccccc2n1C1CC(=O)N(N(C)C)C1=O (centres undefined),17,1.2,93,-18,-10,1.1
CSc1ccccc1NC(=O)c1cc2ncc(Br)cn2n1,73,1.5,142*,-7,4,1
COc1ccccc1CNc1ccc(CNc2ncn[nH]2)cc1,-6,5.3*,102,10,-3,1
NNc1nc2c(-c3ccc(Cl)cc3)nnn2c2ccccc12,106,1.1,135*,-42,12,0.9
O=c1oc2ccc(Br)cc2cc1-c1nc2ccccc2o1,2,1.2,103,14,-3,1
Cc1cc(NC(=O)CCC(=O)NNC(=O)c2ccc(C(C)(C)C)cc2)no1,9,1.3,117,3,78*,0.2
CN1CCN(c2nc(-c3cc4ccccc4o3)cs2)CC1,109,2.8,129*,22,25,0.8
CC(C)(C)n1ncc2c(=O)n(Cc3ccccc3Br)cnc21,x,x,x,-7,x,x
Cc1ccc(C(=O)Nc2cc(Cl)ccc2OC(=O)c2ccc(C)cc2)cc1,78,4.1*,96,x,20,0.8
COc1ccccc1C(=O)N/C(=C/c1ccc(Br)cc1)C(=O)N1CCCC1,11,0.77,91,x,-1,1
O=C1N/C(=C/c2ccc(N3CCOCC3)o2)C(=O)N1c1cccc(Cl)c1,-76,1.6,130*,1,-4,1
CC(C)(C)c1ccc(C2CC2C(=O)N/N=C\c2ccc[nH]2)cc1 (centres undefined),-80,0.85,56,4,16,0.8
SMILES,APP 5'UTR act,NF-kB expr up,STAT1 activator,Pf gametocyte,FLuc inhib CS,FLuc stim CS
O=[N+]([O-])c1ccc(/C=C/c2ccc3ccccc3n2)cc1,165*,5.2*,51,8,76*,0.2
O=c1cc(CN2CCc3ccccc3C2)nc2sccn12,5,3.5*,95,-4,-1,1
Cc1ccc2nc(CSc3nc(C)ccc3C#N)[nH]c2c1,93,1.7,139*,x,65*,0.4
O=C(N/N=C/c1ccccc1)c1ccco1,x,x,x,-15,x,x
O=C(COC(=O)[C@@H]1CC(O)CN1S(=O)(=O)c1ccc([N+](=O)[O-])cc1)NC12CC3CC(CC(C3)C1)C2 (some centres undefined),-4,1.4,100,x,-2,1
O=C(/C=C/c1cccc(Oc2ccccc2)c1)N1CCOCC1,145*,2.6,139*,-5,18,0.8
COc1ccc2nc3ccccc3nc2c1,45,2.1,144*,x,20,0.8
COc1ccc2c(c1)OC/C(=C/c1cccs1)C2=O,131,6.9*,147*,-25,87*,0.1
C/C(=N\NC(=O)c1ccccc1)c1ccc(NC(=O)c2cccs2)cc1,79,1.3,136*,-17,-1,1
Fc1cccc2sc(N3CCCCC3)nc12,39,1.1,119,x,18,0.8
COc1ccc(CC(=O)N2N=C(c3ccncc3)CC2(O)C(F)(F)F)cc1 (centres undefined),-2,0.92,89,15,-4,1
CCOC(=O)c1ccc(NC(=O)Oc2ccccc2)cc1,14,1.3,106,10,-9,1.1
CC(C)C(=O)Nc1cccc(-c2nc3ccccc3o2)c1,x,1.6,120,-22,-2,1
Cn1[nH]c(C(F)(F)F)c(C=Nc2ccc(Cl)cc2)c1=O,182*,1.2,99,12,-5,1.1
CC(C)(C)c1ccc(-c2noc(CCC(=O)N3CCOCC3)n2)cc1,-3,3.2,88,-14,83*,0.2
O=C(Nc1ccc(F)cc1F)c1cc2ccccc2oc1=O,x,x,x,-16,x,x
CCc1nnc(NC(=O)c2ccc3c(c2)C(=O)N(C(C)(C)C)C3=O)s1,-3,2.8,117,-14,69*,0.3
Cc1ccccc1C(=O)NC(=S)Nc1ncccn1,x,x,x,-11,x,x
Clc1ccc2nc(N3CCCCC3)[nH]c2c1,119,5.3*,136*,x,39,0.6
CCOC(=O)CSc1nc(C)c(C(C)=O)cc1C(N)=O,-19,1.1,100,4,0,1
Cc1c(Cl)cnc(NC(=O)COC(=O)c2cc3c(s2)CCC(C)C3)c1Cl (centres undefined),5,0.97,105,x,-2,1
O=C(CC1NCCNC1=O)OCCCc1ccccc1 (centres undefined),-6,1.4,97,x,-8,1.1
CC(=O)N/C(N)=N/c1nc(=O)c2ccccc2s1,x,x,x,-10,x,x
CCOc1ccc(NC(=O)NCc2cccnc2)cc1,-5,1.4,102,18,3,1
Cc1ccc(NS(=O)(=O)c2cccc(C(=O)N/N=C/c3ccc4c(c3)OCCO4)c2)c(C)c1,7,1.1,95,x,0,1
COc1ccccc1NC(C)C(=O)Nc1ccc(C(C)=O)cc1 (centres undefined),-14,1.1,98,-30,-2,1
Cc1ccc(Nc2n[nH]c(C)c2[N+](=O)[O-])cc1,54,3.1,147*,x,10,0.9
CCCNC(=O)C(=O)Nc1ccc(N(C)C)cc1,32,1.9,137*,-8,17,0.8
CCOc1cc(/C=C/c2cc(C(=O)O)c3ccccc3n2)ccc1OC,4,1.9,107,12,86*,0.1

# Screening results (PubChem)
